# Assay results published in ChEMBL document CHEMBL1144441, “Identification of a novel cardenolide (2''-oxovoruscharin) from Calotropis procera and the hemisynthesis of novel derivatives displaying potent in vitro antitumor activities and high in vivo tolerance: structure-activity relationship analyses” (J Med Chem, 2005).
# Experiments:
# [1] = target: Sodium/potassium-transporting ATPase subunit alpha-1 (Sus scrofa, UniProt P05024); experiment: In vitro inhibitory activity against porcine Na+/K+-ATPase
# Summary of the method: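 Porcine cerebral cortex Na+/K+-ATPase (3 × 10-3 units), preincubated 30 min at 37 °C in 30 mM Tris-HCl pH 7.4, 5 mM MgCl2 with inhibitor (1 to 50 000 nM). ADP formation coupled via pyruvate kinase/lactate dehydrogenase, excess phosphoenolpyruvate, to NADH oxidation.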
# Mus musculus [2] = experiment: Maximum tolerated dose after intraperitoneal administration in mouse (period of 28 days); type: functional
# Summary of the method: (§1)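 Healthy, non-tumour-bearing B6D2F1 mice given one acute intraperitoneal dose, three mice per dose group, doses 5, 10, 20, 40, 80, 120 and 160 mg/kg. Survival and body weight followed for 28 days after injection. MTD is the highest single dose causing no deaths over the period.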
# A549 = experiment: Concentration required for 50% growth inhibition of human A549 cancer cell lines after 3 days of culture; type: functional, cell-based; details: A549, 72 h
# Summary of the method: (§2)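 MTT overall-growth assay on the five lines. Cells were plated for 24 h at 10 000–40 000 cells/mL, depending on cell type. Nine concentrations from 10^-9 to 10^-5 M in semilog steps were applied for 72 h. Formazan was read at 570 nm against a 630 nm reference, in sextuplicate. IC50 = concentration reducing overall growth by 50% versus untreated control.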
# U373 MG = experiment: Concentration required for 50% growth inhibition of human U373 cancer cell lines after 3 days of culture; type: functional, cell-based, U-373MG ATCC; details: 72 h; summary of the method: as §2
# HCT-15 = experiment: Concentration required for 50% growth inhibition of human HCT-15 cancer cell lines after 3 days of culture; type: functional, cell-based; details: HCT-15, 72 h; summary of the method: as §2
# [3] = Concentration required for 50% growth inhibition of human Hs 683 cancer cell lines after 3 days of culture; type: functional, cell-based; details: 72 h; summary of the method: as §2
# LoVo = experiment: Concentration required for 50% growth inhibition of human LoVo cancer cell lines after 3 days of culture; type: functional, cell-based; details: 72 h; summary of the method: as §2
# Mus musculus [4] = experiment: Maximum tolerated dose after intraperitoneal administration in mouse (period of 28 days); not determined; type: functional; summary of the method: as §1
Structure (SMILES),IC50 [1],MTD (Mus musculus [2]),IC50 (A549),IC50 (U373 MG),IC50 (HCT-15),IC50 [3],IC50 (LoVo),MTD (Mus musculus [4])
C[C@@H]1C[C@@]2(N=C(N)CS2)C2(O[Si](C)(C)C)O[C@@H]3C[C@@]4(CO[Si](C)(C)C)[C@@H](CC[C@@H]5[C@@H]4CC[C@]4(C)[C@@H](C6=CC(=O)OC6)CC[C@]54CO[Si](C)(C)C)C[C@H]3O[C@@H]2O1 (stereo not given in full),> 50000 nM,>160 mg/kg,> 10000 nM,> 10000 nM,> 10000 nM,> 10000 nM,> 10000 nM,–
C[C@@H]1C[C@@]2(N=C(N)CS2)C2(O[Si](C)(C)C)O[C@@H]3C[C@@]4(CO)[C@@H](CC[C@@H]5[C@@H]4CC[C@]4(C)[C@@H](C6=CC(=O)OC6)CC[C@]54CO[Si](C)(C)C)C[C@H]3O[C@@H]2O1 (stereo not given in full),1890 nM,>160 mg/kg,126 nM,925 nM,454 nM,346 nM,340 nM,–
C[C@@H]1C[C@@]2(N[C@H](CC(=O)c3ccccc3)CS2)C2(O)O[C@@H]3C[C@@]4(CO)[C@@H](CC[C@@H]5[C@@H]4CC[C@]4(C)[C@@H](C6=CC(=O)OC6)CC[C@]54CO)C[C@H]3O[C@@H]2O1 (stereo not given in full),–,80 mg/kg,3 nM,34 nM,34 nM,4 nM,18 nM,–
C[C@@H]1C[C@@]2(NCCS2)[C@]2(O)O[C@@H]3C[C@@]4(C=O)[C@@H](CC[C@@H]5[C@@H]4CC[C@]4(C)[C@@H](C6=CC(=O)OC6)CC[C@]54O)C[C@H]3O[C@@H]2O1,–,1.25 mg/kg,5 nM,32 nM,27 nM,4 nM,17 nM,–
C[C@@H]1C[C@@]2(N=C(N)CS2)C2(O[Si](C)(C)C)O[C@@H]3C[C@@]4(C=O)[C@@H](CC[C@@H]5[C@@H]4CC[C@]4(C)[C@@H](C6=CC(=O)OC6)CC[C@]54CO[Si](C)(C)C)C[C@H]3O[C@@H]2O1 (stereo not given in full),50000 nM,>160 mg/kg,7540 nM,> 10000 nM,> 10000 nM,8600 nM,> 10000 nM,–
C[C@@H]1C[C@@]2(N=C(N)CS2)[C@]2(O)O[C@@H]3C[C@@]4(C=O)[C@@H](CC[C@@H]5[C@@H]4CC[C@]4(C)[C@@H](C6=CC(=O)OC6)CC[C@]54O)C[C@H]3O[C@@H]2O1,68 nM,5 mg/kg,25 nM,40 nM,28 nM,4 nM,10 nM,–
C[C@@H]1C[C@@]2(N=C(N)CS2)C2(O)O[C@@H]3C[C@@]4(COC(=O)c5ccccc5)[C@@H](CC[C@@H]5[C@@H]4CC[C@]4(C)[C@@H](C6=CC(=O)OC6)CC[C@]54CO)C[C@H]3O[C@@H]2O1 (stereo not given in full),> 50000 nM,>40 mg/kg,> 10000 nM,> 10000 nM,> 10000 nM,> 10000 nM,> 10000 nM,–
CC(=O)CCC(=O)OC[C@]12C[C@H]3OC4(O)[C@@H](O[C@H](C)C[C@@]45NC(=O)CS5)O[C@@H]3C[C@@H]1CC[C@@H]1[C@@H]2CC[C@]2(C)[C@@H](C3=CC(=O)OC3)CC[C@]12CO (stereo not given in full),–,–,463 nM,3230 nM,3240 nM,758 nM,3000 nM,20 mg/kg
C[C@@H]1C[C@@]2(N[C@@H](CC(=O)c3ccccc3)CS2)C2(O)O[C@@H]3C[C@@]4(CO)[C@@H](CC[C@@H]5[C@@H]4CC[C@]4(C)[C@@H](C6=CC(=O)OC6)CC[C@]54CO)C[C@H]3O[C@@H]2O1 (stereo not given in full),–,80 mg/kg,4 nM,38 nM,44 nM,4 nM,18 nM,–
CC(=O)OC[C@]12C[C@H]3OC4(O)[C@@H](O[C@H](C)C[C@@]45NC(=O)CS5)O[C@@H]3C[C@@H]1CC[C@@H]1[C@@H]2CC[C@]2(C)[C@@H](C3=CC(=O)OC3)CC[C@]12CO (stereo not given in full),–,>40 mg/kg,1860 nM,4600 nM,4430 nM,2780 nM,2770 nM,–
C[C@@H]1C[C@@]2(NC(=O)CS2)C2(O)O[C@@H]3C[C@@]4(COC(=O)CCc5ccccc5)[C@@H](CC[C@@H]5[C@@H]4CC[C@]4(C)[C@@H](C6=CC(=O)OC6)CC[C@]54CO)C[C@H]3O[C@@H]2O1 (stereo not given in full),–,>40 mg/kg,> 10000 nM,4190 nM,> 10000 nM,> 10000 nM,> 10000 nM,–
C[C@@H]1C[C@@]2(N=C(N)CS2)C2(O)O[C@@H]3C[C@@]4(C=O)[C@@H](CC[C@@H]5[C@@H]4CC[C@]4(C)[C@@H](C6=CC(=O)OC6)CC[C@]54CO)C[C@H]3O[C@@H]2O1 (stereo not given in full),–,10 mg/kg,9 nM,34 nM,27 nM,4 nM,5 nM,–
C[C@@H]1C[C@@]2(N=C(N)CS2)C2(O[Si](C)(C)C)O[C@@H]3C[C@@]4(CO[Si](C)(C)C)[C@@H](CC[C@@H]5[C@@H]4CC[C@]4(C)[C@@H](C6=CC(=O)OC6)CC[C@]54CO)C[C@H]3O[C@@H]2O1 (stereo not given in full),4080 nM,>160 mg/kg,2580 nM,4620 nM,3660 nM,1110 nM,3850 nM,–
C[C@@H]1C[C@@]2(N[C@@H](CC(=O)c3ccccc3)CS2)C2(O)O[C@@H]3C[C@@]4(C=O)[C@@H](CC[C@@H]5[C@@H]4CC[C@]4(C)[C@@H](C6=CC(=O)OC6)CC[C@]54CO)C[C@H]3O[C@@H]2O1 (stereo not given in full),–,10 mg/kg,18 nM,84 nM,92 nM,22 nM,100 nM,–
Cc1ccc(S(=O)(=O)OC[C@]23C[C@H]4OC5(O)[C@@H](O[C@H](C)C[C@@]56N=C(N)CS6)O[C@@H]4C[C@@H]2CC[C@@H]2[C@@H]3CC[C@]3(C)[C@@H](C4=CC(=O)OC4)CC[C@]23CO)cc1 (stereo not given in full),–,10 mg/kg,2720 nM,9960 nM,5800 nM,1430 nM,1060 nM,–
CC(=O)OC[C@]12C[C@H]3OC4(O[Si](C)(C)C)[C@@H](O[C@H](C)C[C@@]45N=C(N)CS5)O[C@@H]3C[C@@H]1CC[C@@H]1[C@@H]2CC[C@]2(C)[C@@H](C3=CC(=O)OC3)CC[C@]12CO[Si](C)(C)C (stereo not given in full),> 50000 nM,>160 mg/kg,> 10000 nM,> 10000 nM,> 10000 nM,7920 nM,9570 nM,–
CC(=O)OC[C@]12C[C@H]3OC4(O)[C@@H](O[C@H](C)C[C@@]45N=C(N)CS5)O[C@@H]3C[C@@H]1CC[C@@H]1[C@@H]2CC[C@]2(C)[C@@H](C3=CC(=O)OC3)CC[C@]12CO (stereo not given in full),12100 nM,>40 mg/kg,3700 nM,> 4150 nM,4130 nM,> 1280 nM,3540 nM,–
